Legend:
Format in all cases: microsomes
Details in all cases: Microsome
Capra hircus [1] = species on record: Capra hircus; assay: Induction of magnesium independent calcium-transporting ATPase activity in goat spermatozoa microsomal membranes at 70 nM by spectrophotometry
In short: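 Mg2+-independent Ca2+-ATPase in goat sperm microsomes (2 µg protein) was measured without blockers over varying compound concentrations. Incubation used 3 mM ATP in imidazole/sucrose buffer with EDTA and 2-mercaptoethanol, ±4 mM CaCl2, for 30 min at 37 °C, stopped with ice-cold 7% TCA and read spectrophotometrically. Activity is the difference between the +Ca2+ and −Ca2+ reactions.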

Capra hircus [2] = species on record: Capra hircus; assay: Induction of magnesium independent calcium-transporting ATPase activity in goat spermatozoa microsomal membranes at 20 ug by spectrophotometry in presence of […] of calcium channel blocker thapsigargin
In short: (§1)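 The compound (20 µg) was added together with a fixed concentration of the blocker. Reactions were stopped with 7% ice-cold TCA and read spectrophotometrically. Ca2+-dependent activity (+Ca2+ minus −Ca2+) is given as percent stimulation or inhibition, averaged over four assays.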

Capra hircus [3] = species on record: Capra hircus; assay: Induction of magnesium independent calcium-transporting ATPase activity in goat spermatozoa microsomal membranes at 20 ug by spectrophotometry in presence of 300 uM of calcium channel blocker verapamil; in short: as §1
Capra hircus [4] = species on record: Capra hircus; assay: Induction of magnesium independent calcium-transporting ATPase activity in goat spermatozoa microsomal membranes at 20 ug by spectrophotometry in presence of 1 mM of calcium channel blocker orthovanadate; in short: as §1

Row | Activity (Capra hircus [1]) [%] | Activity (Capra hircus [2]) [%] | Activity (Capra hircus [3]) [%] | Activity (Capra hircus [4]) [%] | Compound
1 | 36 | -28 | -14 | -24 | CO[C@H]1O[C@H](CS(=O)(=O)C[C@H]2O[C@H](OC)[C@H](O)[C@@H](O)[C@@H]2O)[C@@H](O)[C@H](O)[C@H]1O
2 | 30 | -33 | -8 | -21 | CO[C@@H]1O[C@H](CS(=O)(=O)C[C@H]2O[C@@H](OC)[C@H](O)[C@H](O)[C@@H]2O)[C@@H](O)[C@@H](O)[C@H]1O
3 | 49 | -29 | -2 | -27 | CO[C@H]1O[C@H](CS(=O)(=O)C[C@H]2O[C@H](OC)[C@@H](O)[C@@H](O)[C@@H]2O)[C@@H](O)[C@H](O)[C@@H]1O
4 | 30 | -31 | -9 | -17 | CO[C@H]1O[C@H](CS(=O)(=O)C[C@H]2O[C@H](OC)[C@H](O)[C@H](O)[C@@H]2O)[C@@H](O)[C@H](O)[C@H]1O
5 | 32 | -38 | -5 | -8 | CO[C@H]1O[C@H](CS(=O)(=O)C[C@H]2O[C@H](OC)[C@H](O)[C@@H](O)[C@H]2O)[C@@H](O)[C@H](O)[C@H]1O
6 | 43 | -35 | -3 | 4 | CO[C@H]1O[C@H](CS(=O)(=O)C[C@H]2O[C@H](OC)[C@H](O)[C@@H](O)[C@@H]2O)[C@@H](O)[C@H](O)[C@@H]1O
7 | 45 | -27 | -5 | -19 | CO[C@H]1O[C@H](CS(=O)(=O)C[C@H]2O[C@@H](OC)[C@H](O)[C@H](O)[C@@H]2O)[C@@H](O)[C@H](O)[C@@H]1O
8 | 53 | -36 | -21 | -25 | CO[C@H]1O[C@H](CS(=O)(=O)C[C@H]2O[C@H](OC)[C@H](O)[C@@H](O)[C@H]2O)[C@@H](O)[C@H](O)[C@@H]1O
